The values below come from ChEMBL document CHEMBL1125659, “Optical isomers of rocastine and close analogues: synthesis and H1 antihistaminic activity of its enantiomers and their structural relationship to the classical antihistamines” (J Med Chem, 1991).

Where only a bound is given, the exact number is not on record here.

For experiment [1], the system named is Cavia porcellus. The experiment in a line: Protection against histamine-induced lethality in guinea pig at 6 hr pretreatment time upon peroral administration. The experiment is classed as functional. The following applies: po. The method, boiled down: (§1)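 Female English short-hair guinea pigs (250–500 g), fasted overnight, dosed orally by gavage at set times before intravenous histamine challenge (1.2 mg/kg). Survival at 24 h postchallenge scored as protection. Groups of 5–10 animals per treatment; ED50 by Litchfield–Wilcoxon or computer probit analysis.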

In experiment [2] the test system is Cavia porcellus. The experiment in a line: Protection against histamine-induced lethality in guinea pig at 24 hr pretreatment time upon peroral administration. The following applies: po. The experiment is classed as functional. The essentials:
as §1

Experiment [3] deals with T1, Histamine H1 receptor (Cavia porcellus, UniProt P31389). Kind of experiment: Inhibition of [3H]mepyramine binding to the histamine receptor in guinea pig cortex. The experiment is classed as tissue-based. The method, boiled down:
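Cerebral cortex from female Dunkin-Hartley guinea pigs (200–500 g) homogenized in cold 50 mM Na/K phosphate pH 7.5, washed by three 48000g 4 °C spins, used fresh same day. [3H]mepyramine (15 nM stock, 23 Ci/mmol) incubated with membranes 20 min at 25 °C; filtration, scintillation counting. Six concentrations in triplicate; IC50 by linear/nonlinear curve fitting.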

Experiment [4] relates to Cavia porcellus. The experiment in a line: Protection against histamine-induced lethality in guinea pig at 1 hr pretreatment time upon peroral administration. The experiment is classed as functional. Conditions: po. The essentials: as §1
Experiment [5] has as its target T1, Histamine H1 receptor. Kind of experiment: Inhibition of [3H]mepyramine binding to the Histamine H1 receptor in guinea pig cortex. The experiment is classed as tissue-based. The essentials:
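Cerebral cortex from female Dunkin-Hartley guinea pigs (200–500 g) homogenized in cold 50 mM Na/K phosphate pH 7.5, washed by three 48000g 4 °C spins, used fresh same day. Six concentrations in triplicate; IC50 by linear/nonlinear curve fitting.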

Experiment [6] concerns Cavia porcellus. Kind of experiment: Protection against histamine-induced lethality in guinea pig at 24 hr pretreatment time upon peroral administration. The experiment is classed as functional. Conditions: po. The method, boiled down:
as §1

T1 sequence (P31389 whole entry): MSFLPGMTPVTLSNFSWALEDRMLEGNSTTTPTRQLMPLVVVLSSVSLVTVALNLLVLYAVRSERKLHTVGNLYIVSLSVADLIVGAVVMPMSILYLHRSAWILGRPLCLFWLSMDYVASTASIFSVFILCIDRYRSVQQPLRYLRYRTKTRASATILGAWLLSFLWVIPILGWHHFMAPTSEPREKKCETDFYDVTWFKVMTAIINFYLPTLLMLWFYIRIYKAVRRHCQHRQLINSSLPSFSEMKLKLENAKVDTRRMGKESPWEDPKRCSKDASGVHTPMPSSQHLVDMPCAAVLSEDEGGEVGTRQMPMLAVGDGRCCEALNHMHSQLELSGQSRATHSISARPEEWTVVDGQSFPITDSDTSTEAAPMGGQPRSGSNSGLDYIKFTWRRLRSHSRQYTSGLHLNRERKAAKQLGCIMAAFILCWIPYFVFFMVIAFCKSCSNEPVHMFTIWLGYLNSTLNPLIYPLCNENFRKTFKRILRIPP

The ED50 is the midpoint of the dose-response relation. By IC50 is commonly meant the concentration needed to halve the response being measured. A low value points to inhibition by little substance. Turning to `CN1C[C@@H](CCN2CCC2)Oc2ncc(Cl)cc2C1=S`, the ED50 in the experiment with Cavia porcellus [1] is 0.0078 mg/kg; with Cavia porcellus [2] it was 0.21 mg/kg; with Cavia porcellus [4], 0.0054 mg/kg. Also, the IC50 on Histamine H1 receptor [3] came to 0.26 nM.
Take `CN(C)CC[C@@H]1CN(C)C(=S)c2cccnc2O1`: the results for the ED50 with Cavia porcellus [1] and with Cavia porcellus [4] were 2.96 mg/kg and 0.07 mg/kg, respectively. At Histamine H1 receptor [3], this compound registered an IC50 of 30 nM.
With `CN(C)CC[C@H]1CN(C)C(=S)c2cc(Cl)cnc2O1`, in the experiment on Cavia porcellus [4], the ED50 stood at 66.8 mg/kg. Moreover, the IC50 on Histamine H1 receptor [5] turned out to be 11900 nM.
Taken in the same sequence, the figures for `CN(C)CC[C@H]1CN(C)C(=S)c2cccnc2O1` were 23 mg/kg and 21000 nM.
With `CN(C)CCC(c1ccc(Cl)cc1)c1ccccn1` (configuration not stated) [CHLORPHENIRAMINE], in the experiment with Cavia porcellus [4], the ED50 was 0.18 mg/kg.
For `CN(C)CCC(c1ccccn1)c1ccc(Cl)cn1` (configuration not stated), the ED50 in the experiment on Cavia porcellus [4] was 0.009 mg/kg. The same compound gave an IC50 on Histamine H1 receptor [5] of 24 nM.
On to `CN(C)CC[C@@H]1CN(C)C(=S)c2cc(Cl)cnc2O1`, for which the values for the ED50 with Cavia porcellus [1], in the experiment with Cavia porcellus [4] and in the experiment with Cavia porcellus [6] were 0.15 mg/kg, 0.013 mg/kg and 58 mg/kg, respectively. The IC50 on Histamine H1 receptor [3] came to 1.9 nM.
As for `CN(C)CCC(c1ccc(Cl)cc1)c1ccc(Cl)cn1` (configuration not stated), the ED50 with Cavia porcellus [4] was over 10 mg/kg. The compound also gave an IC50 at Histamine H1 receptor [5] of 430 nM.
For `CN1C[C@H](CCN2CCC2)Oc2ncc(Cl)cc2C1=S`, the ED50 in the experiment on Cavia porcellus [4] came out at 8.28 mg/kg. In addition, at Histamine H1 receptor [5], the IC50 amounted to 870 nM.
